ChEMBL document CHEMBL1134488, “Potent reversible inhibitors of the protein tyrosine phosphatase CD45” (J Med Chem, 2001)
pIC50: −log10 of the molar value.

Tests used:
[1] = target: T1, Tyrosine-protein phosphatase non-receptor type 13 (Homo sapiens, UniProt Q12923); test: Inhibitory concentration against FAP-1 pNPP
Procathepsin L = Procathepsin L (Homo sapiens, UniProt P07711); test: Inhibitory concentration against Cathepsin L
Summary of the method: (§1)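 Cysteine protease assays. Peptide substrates were CBZ-L-lysine p-nitrophenyl ester, Z-Phe-Arg-NH-Mec and Z-Val-Val-Arg-NH-Mec. Values are means of experiments run in triplicate, given in µM.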

Cathepsin B = Cathepsin B (Homo sapiens, UniProt P07858); test: Inhibitory concentration against Cathepsin B; summary of the method: as §1
T-cell [2] = test: In vitro inhibition of human T-cell proliferation; assay type: functional, cell-based
T-cell [3] = test: Cytotoxicity measured against human T-cells; assay type: functional
Cathepsin S = Cathepsin S (Homo sapiens, UniProt P25774); test: Inhibitory concentration against Cathepsin S; summary of the method: as §1
Chain of Cathepsin S (P25774 whole entry): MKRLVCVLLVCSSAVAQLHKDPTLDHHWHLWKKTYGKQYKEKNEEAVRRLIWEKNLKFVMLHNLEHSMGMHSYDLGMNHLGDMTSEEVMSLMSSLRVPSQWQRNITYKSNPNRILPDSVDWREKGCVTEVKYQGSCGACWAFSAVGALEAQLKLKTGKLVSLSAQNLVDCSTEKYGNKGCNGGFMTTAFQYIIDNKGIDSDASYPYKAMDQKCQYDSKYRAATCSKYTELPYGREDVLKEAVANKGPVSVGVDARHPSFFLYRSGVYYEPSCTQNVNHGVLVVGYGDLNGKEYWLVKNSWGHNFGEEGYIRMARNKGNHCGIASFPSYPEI

[4] = target: T1, Tyrosine-protein phosphatase non-receptor type 13; test: Inhibitory concentration against FAP-1 using lck-10 mer as substrate
[5] = target: T2, Receptor-type tyrosine-protein phosphatase C (Homo sapiens, UniProt P08575); test: Inhibitory concentration against CD45 protein-tyrosine phosphatase using lck-10mer as substrate
T2 sequence (P08575 whole entry): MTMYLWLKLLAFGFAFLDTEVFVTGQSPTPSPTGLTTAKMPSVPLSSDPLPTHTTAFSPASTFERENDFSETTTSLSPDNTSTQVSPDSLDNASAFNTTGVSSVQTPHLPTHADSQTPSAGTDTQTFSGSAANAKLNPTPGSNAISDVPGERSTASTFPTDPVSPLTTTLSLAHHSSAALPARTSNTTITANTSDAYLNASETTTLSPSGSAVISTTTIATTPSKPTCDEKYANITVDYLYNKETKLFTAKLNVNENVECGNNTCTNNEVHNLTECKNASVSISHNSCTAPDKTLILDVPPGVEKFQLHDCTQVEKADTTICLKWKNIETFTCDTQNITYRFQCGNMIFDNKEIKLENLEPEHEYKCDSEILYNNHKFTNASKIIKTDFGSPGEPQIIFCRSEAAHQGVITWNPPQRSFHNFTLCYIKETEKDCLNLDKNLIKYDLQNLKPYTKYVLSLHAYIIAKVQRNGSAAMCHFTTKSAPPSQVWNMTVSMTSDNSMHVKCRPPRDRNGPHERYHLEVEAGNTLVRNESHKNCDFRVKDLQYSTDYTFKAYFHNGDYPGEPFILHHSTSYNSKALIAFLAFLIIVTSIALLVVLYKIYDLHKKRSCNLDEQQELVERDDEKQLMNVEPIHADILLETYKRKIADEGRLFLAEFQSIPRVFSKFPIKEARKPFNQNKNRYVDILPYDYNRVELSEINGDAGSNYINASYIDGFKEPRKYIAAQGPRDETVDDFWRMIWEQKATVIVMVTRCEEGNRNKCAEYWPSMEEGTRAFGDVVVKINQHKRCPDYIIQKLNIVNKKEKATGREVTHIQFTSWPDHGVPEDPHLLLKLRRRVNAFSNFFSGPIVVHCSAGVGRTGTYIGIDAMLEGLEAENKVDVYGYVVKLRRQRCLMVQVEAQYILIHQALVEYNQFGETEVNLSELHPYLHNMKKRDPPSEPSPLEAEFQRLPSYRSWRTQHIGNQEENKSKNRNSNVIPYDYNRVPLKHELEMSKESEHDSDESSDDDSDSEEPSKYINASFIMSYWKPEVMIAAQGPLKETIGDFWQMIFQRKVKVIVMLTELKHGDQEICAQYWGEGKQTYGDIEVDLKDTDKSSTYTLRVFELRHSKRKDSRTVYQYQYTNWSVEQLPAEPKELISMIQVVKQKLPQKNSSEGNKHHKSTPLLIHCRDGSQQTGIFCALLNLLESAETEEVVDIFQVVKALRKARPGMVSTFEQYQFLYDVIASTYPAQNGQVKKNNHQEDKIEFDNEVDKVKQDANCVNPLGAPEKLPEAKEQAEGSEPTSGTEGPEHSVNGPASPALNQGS

[6] = target: T1, Tyrosine-protein phosphatase non-receptor type 13; test: Inhibitory concentration against FAP-1 using pNPP as substrate
[7] = target: T3, Tyrosine-protein phosphatase non-receptor type 1 (Homo sapiens, UniProt P18031); test: Inhibitory concentration against PTP1B lusing lck-10mer as substrate
T3 sequence (P18031 whole entry): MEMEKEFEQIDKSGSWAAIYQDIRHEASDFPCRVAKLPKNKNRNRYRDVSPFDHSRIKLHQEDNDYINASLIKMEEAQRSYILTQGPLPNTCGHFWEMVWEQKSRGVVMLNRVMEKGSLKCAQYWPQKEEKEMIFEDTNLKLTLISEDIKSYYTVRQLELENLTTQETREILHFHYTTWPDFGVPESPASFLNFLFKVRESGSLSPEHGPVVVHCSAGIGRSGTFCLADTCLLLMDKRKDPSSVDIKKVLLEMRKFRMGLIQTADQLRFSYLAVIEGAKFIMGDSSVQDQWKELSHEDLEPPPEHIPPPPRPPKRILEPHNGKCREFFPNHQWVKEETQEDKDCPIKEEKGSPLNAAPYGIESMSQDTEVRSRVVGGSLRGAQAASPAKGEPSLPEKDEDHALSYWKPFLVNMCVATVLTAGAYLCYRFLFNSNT

[8] = target: T1, Tyrosine-protein phosphatase non-receptor type 13; test: Inhibitory concentration against FAP-1 using lck-10mer as substrate

T1 sequence (Q12923 whole entry): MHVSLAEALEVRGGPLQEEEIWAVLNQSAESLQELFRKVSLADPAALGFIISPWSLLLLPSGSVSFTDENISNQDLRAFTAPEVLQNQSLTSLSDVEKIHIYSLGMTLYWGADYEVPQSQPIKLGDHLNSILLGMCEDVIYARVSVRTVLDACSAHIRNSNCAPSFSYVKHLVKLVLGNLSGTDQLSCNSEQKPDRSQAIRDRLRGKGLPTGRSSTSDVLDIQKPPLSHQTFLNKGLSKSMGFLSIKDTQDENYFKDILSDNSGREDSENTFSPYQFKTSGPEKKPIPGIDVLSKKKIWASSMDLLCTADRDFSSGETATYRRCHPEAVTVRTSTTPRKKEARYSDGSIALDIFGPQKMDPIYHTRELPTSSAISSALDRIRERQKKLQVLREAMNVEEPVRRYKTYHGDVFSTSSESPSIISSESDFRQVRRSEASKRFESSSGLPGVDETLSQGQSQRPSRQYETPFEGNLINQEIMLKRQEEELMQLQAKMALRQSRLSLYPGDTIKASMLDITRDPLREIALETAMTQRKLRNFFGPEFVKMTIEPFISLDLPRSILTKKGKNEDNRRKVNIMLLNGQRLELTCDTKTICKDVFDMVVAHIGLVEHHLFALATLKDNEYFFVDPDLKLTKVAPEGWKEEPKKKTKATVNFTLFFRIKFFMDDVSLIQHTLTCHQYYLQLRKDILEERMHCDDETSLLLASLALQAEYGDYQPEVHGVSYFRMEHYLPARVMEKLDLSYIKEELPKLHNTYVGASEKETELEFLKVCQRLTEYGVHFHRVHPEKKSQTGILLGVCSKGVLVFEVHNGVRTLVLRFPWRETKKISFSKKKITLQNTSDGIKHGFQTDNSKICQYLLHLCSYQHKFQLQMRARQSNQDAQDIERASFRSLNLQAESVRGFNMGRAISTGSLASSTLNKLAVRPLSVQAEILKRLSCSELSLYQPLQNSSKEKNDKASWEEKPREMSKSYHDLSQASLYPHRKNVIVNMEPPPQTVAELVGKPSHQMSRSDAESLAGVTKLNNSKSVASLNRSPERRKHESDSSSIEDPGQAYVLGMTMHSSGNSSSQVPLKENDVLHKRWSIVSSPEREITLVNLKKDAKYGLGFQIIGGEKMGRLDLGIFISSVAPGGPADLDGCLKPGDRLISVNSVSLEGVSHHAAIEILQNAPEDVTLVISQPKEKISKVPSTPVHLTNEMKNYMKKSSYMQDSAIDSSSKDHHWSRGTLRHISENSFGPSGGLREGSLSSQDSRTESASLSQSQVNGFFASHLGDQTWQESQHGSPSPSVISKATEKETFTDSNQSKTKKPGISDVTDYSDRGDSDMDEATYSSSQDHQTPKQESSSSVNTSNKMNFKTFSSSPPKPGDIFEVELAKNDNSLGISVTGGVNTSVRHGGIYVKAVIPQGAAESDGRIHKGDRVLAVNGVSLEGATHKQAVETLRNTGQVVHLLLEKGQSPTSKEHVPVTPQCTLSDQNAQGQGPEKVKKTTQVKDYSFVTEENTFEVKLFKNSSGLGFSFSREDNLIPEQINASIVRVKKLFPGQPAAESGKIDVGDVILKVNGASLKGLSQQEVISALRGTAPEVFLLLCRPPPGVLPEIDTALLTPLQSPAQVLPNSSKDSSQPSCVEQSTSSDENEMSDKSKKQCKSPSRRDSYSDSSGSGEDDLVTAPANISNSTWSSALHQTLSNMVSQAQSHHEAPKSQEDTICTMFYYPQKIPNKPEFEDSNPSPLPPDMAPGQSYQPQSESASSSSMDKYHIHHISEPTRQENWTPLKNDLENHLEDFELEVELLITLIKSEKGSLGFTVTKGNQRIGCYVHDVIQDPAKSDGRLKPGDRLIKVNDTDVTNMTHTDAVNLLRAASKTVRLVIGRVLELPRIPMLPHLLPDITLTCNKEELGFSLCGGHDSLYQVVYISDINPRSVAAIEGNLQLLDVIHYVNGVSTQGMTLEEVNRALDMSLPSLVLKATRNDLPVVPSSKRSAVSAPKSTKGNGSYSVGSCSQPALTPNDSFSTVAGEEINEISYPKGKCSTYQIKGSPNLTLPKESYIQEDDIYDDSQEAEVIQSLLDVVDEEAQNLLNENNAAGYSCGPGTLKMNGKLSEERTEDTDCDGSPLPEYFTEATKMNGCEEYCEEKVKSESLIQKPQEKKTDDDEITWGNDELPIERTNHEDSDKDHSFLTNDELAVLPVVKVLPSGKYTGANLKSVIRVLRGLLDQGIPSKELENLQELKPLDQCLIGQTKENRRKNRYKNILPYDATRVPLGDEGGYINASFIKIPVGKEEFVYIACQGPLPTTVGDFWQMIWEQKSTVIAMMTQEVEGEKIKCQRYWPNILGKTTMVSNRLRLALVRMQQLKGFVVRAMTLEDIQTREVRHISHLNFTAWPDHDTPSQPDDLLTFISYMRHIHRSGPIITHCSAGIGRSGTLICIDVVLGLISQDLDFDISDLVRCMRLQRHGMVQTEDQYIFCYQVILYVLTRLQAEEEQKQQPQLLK
Chain of Procathepsin L (P07711 whole entry): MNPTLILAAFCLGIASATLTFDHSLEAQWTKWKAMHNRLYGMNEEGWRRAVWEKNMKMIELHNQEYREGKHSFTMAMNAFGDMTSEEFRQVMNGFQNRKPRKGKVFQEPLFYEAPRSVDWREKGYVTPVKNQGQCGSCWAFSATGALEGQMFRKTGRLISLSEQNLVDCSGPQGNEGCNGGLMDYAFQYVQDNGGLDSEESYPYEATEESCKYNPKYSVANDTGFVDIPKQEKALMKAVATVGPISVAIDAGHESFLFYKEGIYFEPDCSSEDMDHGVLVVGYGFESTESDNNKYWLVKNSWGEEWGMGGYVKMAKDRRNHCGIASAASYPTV

O=C(O)CNC(=O)c1ccc2c(c1)C(=O)C(=O)c1ccccc1-2 was tested. Which pIC50 [1] did it give?
The pIC50 was 4.82.

And the pIC50 (Procathepsin L)?
The pIC50 was 6.05.

And the pIC50 (Cathepsin B)?
Its pIC50 is under 5.00.

And the pIC50 (T-cell [2])?
Its pIC50 is 5.36.

And the CC50 (T-cell [3])?
The CC50 was over 30 µM.

What about the pIC50 (Cathepsin S) of the same compound?
The pIC50 was under 5.00.

And the pIC50 [4]?
The pIC50 was under 4.52.

What about the pIC50 [5] of the same compound?
The pIC50 was 5.72.

Which results are given for Nc1ccc2c(c1)C(=O)C(=O)c1ccccc1-2?
pIC50 (Procathepsin L): 6.22; pIC50 [6]: 5.33; pIC50 (Cathepsin B): < 5.00; CC50 (T-cell [3]): 5 µM; pIC50 (Cathepsin S): 5.22; pIC50 [7]: < 4.52; pIC50 [8]: < 4.52
